Measured values from ChEMBL document CHEMBL1142566, “Natural and synthetic 2,2-dimethylpyranocoumarins with antibacterial activity” (2005).
Calls of active or inactive are those of the source. The rule behind the calls is not given here.

What was measured:
Format in all cases: functional
Escherichia coli = test: Antimicrobial activity against Escherichia coli ATCC 25922 after 24 hrs by disk diffusion assay
Method in brief: (§1)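 Bauer-Kirby disk diffusion on trypticase Mueller-Hinton agar. Plates were seeded with ATCC reference strains to a final 10⁷ cell/mL. Test compounds were dissolved in DMSO and applied to 6 mm paper disks, with solvent-only disks as negative control. Plates were incubated 24 h at 37 °C. Inhibition zone diameter (mm) was averaged over three experiments and scored <7 (-), 7-10 (+), 11-16 (++), >16 (+++).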

Klebsiella pneumoniae = test: Antimicrobial activity against Klebsiella pneumoniae ATCC 13883 after 24 hrs by disk diffusion assay; method in brief: as §1
[1] = tested on: Staphylococcus epidermidis; test: Antimicrobial activity against Staphylococcus epidermidis ATCC 12228 after 24 hrs by disk diffusion assay; method in brief: as §1
Proteus mirabilis = test: Antimicrobial activity against Proteus mirabilis after 24 hrs by disk diffusion assay; method in brief: as §1
Pseudomonas aeruginosa = test: Antimicrobial activity against Pseudomonas aeruginosa ATCC 27853 after 24 hrs by disk diffusion assay; method in brief: as §1
Enterobacter cloacae = test: Antimicrobial activity against Enterobacter cloacae ATCC 13047 after 24 hrs by disk diffusion assay; method in brief: as §1
Staphylococcus aureus = test: Antimicrobial activity against Staphylococcus aureus ATCC 25923 after 24 hrs by disk diffusion assay; method in brief: as §1

SMILES | Activity (Escherichia coli) | Activity (Klebsiella pneumoniae) | Activity [1] | Activity (Proteus mirabilis) | Activity (Pseudomonas aeruginosa) | Activity (Enterobacter cloacae) | Activity (Staphylococcus aureus) | inhibition zone (IZ) (Escherichia coli) | inhibition zone (IZ) (Klebsiella pneumoniae) | inhibition zone (IZ) [1] | inhibition zone (IZ) (Proteus mirabilis) | inhibition zone (IZ) (Pseudomonas aeruginosa) | inhibition zone (IZ) (Enterobacter cloacae) | inhibition zone (IZ) (Staphylococcus aureus)
CC1(C)Oc2ccc3ccc(=O)oc3c2[C@H](O)[C@H]1Br | inactive | inactive | inactive | inactive | inactive | inactive | inactive |  |  |  |  |  |  | 
CC1(C)CC(O)c2c(ccc3ccc(=O)oc23)O1 (stereo not given) | inactive | inactive | inactive | inactive | inactive | inactive | inactive |  |  |  |  |  |  | 
COc1cc2oc(=O)ccc2c2c1C=CC(C)(C)O2 [ALLOXANTHOXYLETIN] |  |  |  |  |  |  |  | 7 mm | 7 mm | 7 mm | 7 mm | 11 mm | 7 mm | 7 mm
CC1(C)C=Cc2c(c3c(c4ccc(=O)oc24)OC(C)(C)C=C3)O1 [DIPETALOLACTONE] |  |  |  |  |  |  |  | 7 mm | 7 mm | 7 mm | 7 mm | 11 mm | 7 mm | 11 mm
CC1(C)C=Cc2c(ccc3ccc(=O)oc23)O1 | inactive | inactive | inactive | inactive | inactive | inactive | inactive |  |  |  |  |  |  | 
COc1cc2c(c3oc(=O)ccc13)C(O)CC(C)(C)O2 (racemic) | inactive | inactive | inactive | inactive | inactive | inactive | inactive |  |  |  |  |  |  | 
CC1(C)C=Cc2c(cc(O)c3ccc(=O)oc23)O1 | inactive | inactive | inactive | inactive | inactive | inactive | inactive |  |  |  |  |  |  | 
COc1cc(OC)c2ccc(=O)oc2c1 [CITROPTEN] |  |  |  |  |  |  |  | 7 mm | 7 mm | 11 mm | 7 mm | 11 mm | 7 mm | 7 mm
CC(=O)O[C@H]1c2c(ccc3ccc(=O)oc23)OC(C)(C)[C@@H]1Br |  |  |  |  |  |  |  | <7 mm | <7 mm | 11 mm | 7 mm | <7 mm | <7 mm | 11 mm
COc1cc2c(c3oc(=O)ccc13)[C@H](OC(C)=O)[C@@H](Br)C(C)(C)O2 (racemic) |  |  |  |  |  |  |  | <7 mm | <7 mm | 11 mm | 7 mm | <7 mm | <7 mm | 7 mm
CC(=O)Oc1cc2oc(=O)ccc2c2c1C=CC(C)(C)O2 |  |  |  |  |  |  |  | 7 mm | 7 mm | 7 mm | 7 mm | 7 mm | 7 mm | 7 mm
COc1cc2c(c3oc(=O)ccc13)C=CC(C)(C)O2 |  |  |  |  |  |  |  | 7 mm | 7 mm | 7 mm | 11 mm | 11 mm | 7 mm | 7 mm
CC(=O)Oc1cc2c(c3oc(=O)ccc13)C=CC(C)(C)O2 |  |  |  |  |  |  |  | 7 mm | 7 mm | 7 mm | 7 mm | 7 mm | 7 mm | 7 mm
CC(=O)Oc1cc(OC(C)=O)c2ccc(=O)oc2c1 |  |  |  |  |  |  |  | 7 mm | 7 mm | 11 mm | 7 mm | 7 mm | 7 mm | 7 mm
COc1cc2c(c3oc(=O)ccc13)[C@H](OC(=O)c1ccccc1)[C@@H](Br)C(C)(C)O2 (racemic) |  |  |  |  |  |  |  | 7 mm | 7 mm | 7 mm | 7 mm | 11 mm | 7 mm | 7 mm
COc1cc2c(c3oc(=O)ccc13)[C@H](OC(C)=O)[C@H](OC(C)=O)C(C)(C)O2 (racemic) | inactive | inactive | inactive | inactive | inactive | inactive | inactive |  |  |  |  |  |  | 
COc1cc2c(c3oc(=O)ccc13)[C@H](O)[C@H](O)C(C)(C)O2 (racemic) | inactive | inactive | inactive | inactive | inactive | inactive | inactive |  |  |  |  |  |  | 
CC1(C)S[C@@H]2[C@H](NC(=O)[C@H](N)c3ccc(O)cc3)C(=O)N2[C@H]1C(=O)O [AMOXICILLIN] |  |  |  |  |  |  |  | >16 mm | 11 mm | >16 mm |  | >16 mm | >16 mm | >16 mm
CCN[C@@H]1C[C@H](N)[C@@H](O[C@H]2OC(CN)=CC[C@H]2N)[C@H](O)[C@H]1O[C@H]1OC[C@](C)(O)[C@H](NC)[C@H]1O [NETILMICIN] |  |  |  |  |  |  |  | >16 mm | 11 mm | >16 mm |  | >16 mm | >16 mm | >16 mm
CC1(C)Oc2ccc3ccc(=O)oc3c2[C@H](OC(=O)c2ccccc2)[C@H]1Br |  |  |  |  |  |  |  | 7 mm | 7 mm | 7 mm | 7 mm | 7 mm | 7 mm | 7 mm
O=c1ccc2c(O)cc(O)cc2o1 |  |  |  |  |  |  |  | 7 mm | 7 mm | 7 mm | 7 mm | 7 mm | 7 mm | 7 mm
CC1(C)Oc2ccc3ccc(=O)oc3c2[C@H](O)[C@@H]1O | inactive | inactive | inactive | inactive | inactive | inactive | inactive |  |  |  |  |  |  | 
CC1(C)C=Cc2c(O)cc3oc(=O)ccc3c2O1 | inactive | inactive | inactive | inactive | inactive | inactive | inactive |  |  |  |  |  |  | 
O=C(O)[C@H]1/C(=C/CO)O[C@@H]2CC(=O)N21 [CLAVULANIC ACID] |  |  |  |  |  |  |  | >16 mm | > 16 mm | >16 mm |  | >16 mm | >16 mm | >16 mm
COc1cc2c(c3oc(=O)ccc13)[C@H](O)[C@@H](Br)C(C)(C)O2 (racemic) |  |  |  |  |  |  |  | 7 mm | 7 mm | 7 mm | 7 mm | 11 mm | 7 mm | 7 mm
CC(=O)OC1CC(C)(C)Oc2ccc3ccc(=O)oc3c21 (stereo not given) | inactive | inactive | inactive | inactive | inactive | inactive | inactive |  |  |  |  |  |  | 
CC(=O)O[C@H]1c2c(ccc3ccc(=O)oc23)OC(C)(C)[C@H]1OC(C)=O | inactive | inactive | inactive | inactive | inactive | inactive | inactive |  |  |  |  |  |  | 
COc1cc2c(c3oc(=O)ccc13)C(OC(C)=O)CC(C)(C)O2 (racemic) |  |  |  |  |  |  |  | <7 mm | <7 mm | 11 mm | 7 mm | <7 mm | <7 mm | 11 mm
CC1(C)C=Cc2cc3ccc(=O)oc3cc2O1 | inactive | inactive | inactive | inactive | inactive | inactive | inactive |  |  |  |  |  |  | 
